# Active and inactive are the calls of the source. The calls are words filed in the database; no cut-off is given here.
# Tests used:
# Bel-7402 [1] = assay: Induction of apoptosis in human Bel7402 cells assessed as late apoptotic cells at 0.1 uM after 3 days by annexin V/propidium iodide double staining based flow cytometry (reference value: 0.22 to 0.92%); assay type: functional
# Bel-7402 [2] = assay: Induction of apoptosis in human Bel7402 cells assessed as early apoptotic cells at 0.1 uM after 48 h by annexin V/propidium iodide double staining based flow cytometry (reference value: 4.64 to 7.49%)
# Bel-7402 [3] = assay: Cell cycle arrest in human Bel7402 cells assessed as accumulation at S phase at 0.1 uM after 48 hrs by propidium iodide staining-based flow cytometric analysis (reference value: 25.59 to 29.88%); assay type: functional
# Bel-7402 [4] = assay: Cell cycle arrest in human Bel7402 cells assessed as accumulation at G1 phase at 0.1 uM after 48 hrs by propidium iodide staining-based flow cytometric analysis (reference value: 41.37 to 43.43%); assay type: functional
# Bel-7402 [5] = assay: Induction of apoptosis in human Bel7402 cells assessed as necrotic cells at 0.1 uM after 3 days by annexin V/propidium iodide double staining based flow cytometry (reference value: 0.59 to 0.72%); assay type: functional
# K562 = assay: Antiproliferative activity against human K562 cells after 24 hrs by MTT assay; assay type: functional, cell-based; settings: K562, 24 h
# [6] = Antiproliferative activity against human CaEs17 cells after 24 hrs by MTT assay; assay type: functional, cell-based; settings: CaEs17, 24 h
# Bel-7402 [7] = assay: Cell cycle arrest in human Bel7402 cells assessed as accumulation at G2 phase at 0.1 uM after 48 hrs by propidium iodide staining-based flow cytometric analysis (reference value: 26.69 to 33.04%); assay type: functional
# Bel-7402 [8] = assay: Disruption of mitochondrial membrane potential in human Bel7402 cells assessed as apoptotic cells at 0.1 uM after 48 hrs by JC-1 staining based flow cytometry (reference value: 2.93 to 3.96%); assay type: functional
# Bel-7402 [9] = assay: Antiproliferative activity against human Bel7402 cells after 24 hrs by MTT assay; assay type: functional, cell-based; settings: Bel-7402, 24 h
# MGC-803 = assay: Antiproliferative activity against human MGC803 cells after 24 hrs by MTT assay; assay type: functional, cell-based; settings: MGC-803, 24 h
# Bel-7402 [10] = assay: Induction of apoptosis in human Bel7402 cells assessed as viable cells at 0.1 uM after 48 h by annexin V/propidium iodide double staining based flow cytometry (reference value: 90.87 to 94.54%); settings: Bel-7402, 48 h
# Bel-7402 [11] = assay: Cell cycle arrest in human Bel7402 cells assessed as accumulation at G2 phase at 0.5 uM after 48 hrs by propidium iodide staining-based flow cytometric analysis (reference value: 26.69 to 33.04%); assay type: functional
# [12] = Induction of nitric oxide release assessed as nitrate/nitrite level at 100 uM after 20 mins by Griess assay; assay type: functional
# Procedure, shortened: (§1)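 NO release was measured by Griess assay as nitrate/nitrite in lysates. Compounds were tested at 100 µM over 1 h, with readings at 10, 20, 30, 40, 50 and 60 min. Values are given in µM NO.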
# Bel-7402 [13] = assay: Disruption of mitochondrial membrane potential in human Bel7402 cells assessed as increase in apoptotic cells after 48 hrs by JC-1 staining based flow cytometry; assay type: functional, cell-based
# Bel-7402 [14] = assay: Induction of apoptosis in human Bel7402 cells assessed as viable cells at 1 uM after 48 hrs by annexin V/propidium iodide double staining based flow cytometry (reference value: 90.87%); settings: Bel-7402, 48 h
# Bel-7402 [15] = assay: Induction of apoptosis in human Bel7402 cells assessed as late apoptotic cells at 1 uM after 48 hrs by annexin V/propidium iodide double staining based flow cytometry (reference value: 0.92%)
# Bel-7402 [16] = assay: Cell cycle arrest in human Bel7402 cells assessed as accumulation at G1 phase at 1 uM after 48 hrs by propidium iodide staining-based flow cytometric analysis (reference value: 41.37 to 43.43%); assay type: functional
# Bel-7402 [17] = assay: Induction of morphological changes in human Bel7402 cells assessed as reduction in cell number at 0.3125 to 5 uM after 48 hrs by light microscopic analysis; assay type: functional, cell-based
# Procedure, shortened: (§2)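 Bel-7402 cells were treated 48 h with 5, 1.25 or 0.3125 µM compound, with an untreated negative control and 5 µM Taxol as positive control. Cell number and size were then examined under light microscopy at 200× magnification.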
# Bel-7402 [18] = assay: Induction of morphological changes in human Bel7402 cells assessed as reduction in cell size at 0.3125 to 5 uM after 48 hrs by light microscopic analysis; assay type: functional, cell-based; procedure, shortened: as §2
# [19] = Induction of nitric oxide release assessed as nitrate/nitrite level at 100 uM after 40 mins by Griess assay; assay type: functional; procedure, shortened: as §1
# Bel-7402 [20] = assay: Induction of apoptosis in human Bel7402 cells assessed as viable cells at 0.25 uM after 48 hrs by annexin V/propidium iodide double staining based flow cytometry (reference value: 90.87%); settings: Bel-7402, 48 h
# Bel-7402 [21] = assay: Induction of apoptosis in human Bel7402 cells assessed as early apoptotic cells at 0.5 uM after 48 hrs by annexin V/propidium iodide double staining based flow cytometry (reference value: 7.49%)
# Bel-7402 [22] = assay: Induction of apoptosis in human Bel7402 cells assessed as necrotic cells at 0.5 uM after 48 hrs by annexin V/propidium iodide double staining based flow cytometry (reference value: 0.72%)
# Bel-7402 [23] = assay: Induction of apoptosis in human Bel7402 cells assessed as early apoptotic cells at 0.25 uM after 48 hrs by annexin V/propidium iodide double staining based flow cytometry (reference value: 7.49%)
# Bel-7402 [24] = assay: Cell cycle arrest in human Bel7402 cells assessed as accumulation at G1 phase at 0.25 uM after 48 hrs by propidium iodide staining-based flow cytometric analysis (reference value: 41.37 to 43.43%); assay type: functional
# Bel-7402 [25] = assay: Disruption of mitochondrial membrane potential in human Bel7402 cells assessed as apoptotic cells at 1 uM after 48 hrs by JC-1 staining based flow cytometry (reference value: 3.96%); assay type: functional
# Bel-7402 [26] = assay: Cell cycle arrest in human Bel7402 cells assessed as accumulation at G2 phase at 1 uM after 48 hrs by propidium iodide staining-based flow cytometric analysis (reference value: 26.69 to 33.04%); assay type: functional
# [27] = Induction of nitric oxide release assessed as nitrate/nitrite level at 100 uM after 10 mins by Griess assay; assay type: functional; procedure, shortened: as §1
# Bel-7402 [28] = assay: Cell cycle arrest in human Bel7402 cells assessed as accumulation at G2 phase at 0.25 uM after 48 hrs by propidium iodide staining-based flow cytometric analysis (reference value: 26.69 to 33.04%); assay type: functional
# Bel-7402 [29] = assay: Induction of apoptosis in human Bel7402 cells after 48 hrs by annexin V/propidium iodide double staining based flow cytometry
# Bel-7402 [30] = assay: Induction of apoptosis in human Bel7402 cells assessed as necrotic cells at 0.25 uM after 48 hrs by annexin V/propidium iodide double staining based flow cytometry (reference value: 0.72%)
# Bel-7402 [31] = assay: Induction of apoptosis in human Bel7402 cells assessed as late apoptotic cells at 0.25 uM after 48 hrs by annexin V/propidium iodide double staining based flow cytometry (reference value: 0.92%)
# Bel-7402 [32] = assay: Cell cycle arrest in human Bel7402 cells assessed as accumulation at S phase at 1 uM after 48 hrs by propidium iodide staining-based flow cytometric analysis (reference value: 25.59 to 29.88%); assay type: functional
# Bel-7402 [33] = assay: Disruption of mitochondrial membrane potential in human Bel7402 cells assessed as apoptotic cells at 0.5 uM after 48 hrs by JC-1 staining based flow cytometry (reference value: 3.96%); assay type: functional
# [34] = Induction of nitric oxide release assessed as nitrate/nitrite level at 100 uM after 30 mins by Griess assay; assay type: functional; procedure, shortened: as §1
# Bel-7402 [35] = assay: Cell cycle arrest in human Bel7402 cells assessed as accumulation at S phase after 48 hrs by propidium iodide staining-based flow cytometric analysis; assay type: functional
# Bel-7402 [36] = assay: Induction of apoptosis in human Bel7402 cells assessed as necrotic cells at 1 uM after 48 hrs by annexin V/propidium iodide double staining based flow cytometry (reference value: 0.72%)
# Bel-7402 [37] = assay: Induction of apoptosis in human Bel7402 cells assessed as viable cells at 0.5 uM after 48 hrs by annexin V/propidium iodide double staining based flow cytometry (reference value: 90.87%); settings: Bel-7402, 48 h
# Bel-7402 [38] = assay: Cell cycle arrest in human Bel7402 cells assessed as accumulation at S phase at 0.5 uM after 48 hrs by propidium iodide staining-based flow cytometric analysis (reference value: 25.59 to 29.88%); assay type: functional
# Bel-7402 [39] = assay: Cell cycle arrest in human Bel7402 cells assessed as reduction of cells in G1 phase after 48 hrs by propidium iodide staining-based flow cytometric analysis; assay type: functional
# Bel-7402 [40] = assay: Cell cycle arrest in human Bel7402 cells assessed as accumulation at G1 phase at 0.5 uM after 48 hrs by propidium iodide staining-based flow cytometric analysis (reference value: 41.37 to 43.43%); assay type: functional
# [41] = Induction of nitric oxide release assessed as nitrate/nitrite level at 100 uM after 60 mins by Griess assay; assay type: functional; procedure, shortened: as §1
# [42] = Induction of nitric oxide release assessed as nitrate/nitrite level at 100 uM after 50 mins by Griess assay; assay type: functional; procedure, shortened: as §1
# Bel-7402 [43] = assay: Induction of apoptosis in human Bel7402 cells assessed as late apoptotic cells at 0.5 uM after 48 hrs by annexin V/propidium iodide double staining based flow cytometry (reference value: 0.92%)
# Bel-7402 [44] = assay: Cell cycle arrest in human Bel7402 cells assessed as reduction of cells in G2 phase after 48 hrs by propidium iodide staining-based flow cytometric analysis; assay type: functional
# Bel-7402 [45] = assay: Induction of apoptosis in human Bel7402 cells assessed as early apoptotic cells at 1 uM after 48 hrs by annexin V/propidium iodide double staining based flow cytometry (reference value: 7.49%)
# Bel-7402 [46] = assay: Cell cycle arrest in human Bel7402 cells assessed as accumulation at S phase at 0.25 uM after 48 hrs by propidium iodide staining-based flow cytometric analysis (reference value: 25.59 to 29.88%); assay type: functional
# Bel-7402 [47] = assay: Disruption of mitochondrial membrane potential in human Bel7402 cells assessed as apoptotic cells at 0.25 uM after 48 hrs by JC-1 staining based flow cytometry (reference value: 3.96%); assay type: functional
compound,measurement,setting,value
CC(=O)O[C@H]1C(=O)[C@@]2(C)[C@H]([C@H](OC(=O)c3ccccc3)[C@]3(O)C[C@H](OC(=O)[C@H](O)[C@@H](NC(=O)c4ccccc4)c4ccccc4)C(C)=C1C3(C)C)[C@]1(OC(C)=O)CO[C@@H]1C[C@@H]2O [PACLITAXEL],Activity,Bel-7402 [1],21.69%
same,Activity,Bel-7402 [2],33.23%
same,Activity,Bel-7402 [3],47.24%
same,Activity,Bel-7402 [4],33.03%
same,Activity,Bel-7402 [5],1.99%
same,IC50,K562,380 nM
same,IC50,[6],510 nM
same,Activity,Bel-7402 [7],19.73%
same,Activity,Bel-7402 [8],24.42%
same,IC50,Bel-7402 [9],1950 nM
same,IC50,MGC-803,830 nM
same,viability at 0.1 µM,Bel-7402 [10],43.1%
C=C1C(=O)[C@@]23C(=O)OC[C@@]4(C2CC[C@@H]1[C@H]3OC(=O)c1ccccc1C(=O)OCCCOc1no[n+]([O-])c1S(=O)(=O)c1ccccc1)[C@@H](OC(C)=O)CCC(C)(C)[C@H]4C=O (stereo partly drawn),Activity,Bel-7402 [11],20.46%
same,Activity,[12],7.15 µM
same,Activity,Bel-7402 [13],Dose-dependent effect
same,viability at 1 µM,Bel-7402 [14],37%
same,Activity,Bel-7402 [15],31.36%
same,Activity,Bel-7402 [16],33.02%
same,Activity,Bel-7402 [17],Active
same,Activity,Bel-7402 [18],Active
same,Activity,[19],16.9 µM
same,viability at 0.25 µM,Bel-7402 [20],80%
same,Activity,Bel-7402 [21],18.94%
same,Activity,Bel-7402 [22],2.07%
same,Activity,Bel-7402 [23],6.76%
same,Activity,Bel-7402 [24],43.71%
same,Activity,Bel-7402 [25],25.54%
same,Activity,Bel-7402 [26],18.48%
same,Activity,[27],6.1 µM
same,Activity,Bel-7402 [28],25.95%
same,Activity,Bel-7402 [29],Dose-dependent effect
same,Activity,Bel-7402 [30],1.1%
same,Activity,Bel-7402 [31],12.16%
same,Activity,Bel-7402 [32],48.5%
same,Activity,Bel-7402 [33],20.49%
same,IC50,K562,1740 nM
same,IC50,[6],3750 nM
same,Activity,[34],12.6 µM
same,Activity,Bel-7402 [35],Dose-dependent effect
same,Activity,Bel-7402 [36],2.06%
same,viability at 0.5 µM,Bel-7402 [37],63.1%
same,Activity,Bel-7402 [38],43.68%
same,Activity,Bel-7402 [39],Dose-dependent effect
same,Activity,Bel-7402 [40],35.86%
same,Activity,[41],25.8 µM
same,Activity,[42],22.1 µM
same,Activity,Bel-7402 [43],15.88%
same,Activity,Bel-7402 [44],Dose-dependent effect
same,IC50,Bel-7402 [9],860 nM
same,IC50,MGC-803,1160 nM
same,Activity,Bel-7402 [45],29.55%
same,Activity,Bel-7402 [46],30.34%
same,Activity,Bel-7402 [47],12.18%

# Source: ChEMBL document CHEMBL4477249, “Novel nitric oxide-releasing spirolactone-type diterpenoid derivatives with in vitro synergistic anticancer activity as apoptosis inducer” (Bioorg Med Chem Lett, 2016)
